Rows were chosen to be rich in hits. Some 3.7% of all compounds tested hit in one or more screens of this group.
hERG rescue: hERG (human) protection from proarrhythmic block; Q12809; CHO-hERG, FluxOR thallium flux, dofetilide IC70 present; activation (rescue from dofetilide block), less the hit threshold, % at 10 µM; 310,000 compounds, 0.51% hits;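 active = activation above the mean of controls blocked by dofetilide plus 5 SD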;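 also: thallium influx through hERG after potassium depolarization seen as dye fluorescence rise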
KCNK3 inh: human KCNK3 channel inhibition, primary screen; O14649; CHO-KCNK3 thallium flux, FluxOR fluorescence; hits give low values; B-score at 10 µM; 340,000 compounds, 0.84% hits; AID 602410;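 active = B-score under library mean minus 4 SD, starting fluorescence ratio at most library mean plus 5 SD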;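 also: more negative B-score means stronger inhibition of thallium flux through KCNK3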
Target sequence (O14649 whole entry, looked up): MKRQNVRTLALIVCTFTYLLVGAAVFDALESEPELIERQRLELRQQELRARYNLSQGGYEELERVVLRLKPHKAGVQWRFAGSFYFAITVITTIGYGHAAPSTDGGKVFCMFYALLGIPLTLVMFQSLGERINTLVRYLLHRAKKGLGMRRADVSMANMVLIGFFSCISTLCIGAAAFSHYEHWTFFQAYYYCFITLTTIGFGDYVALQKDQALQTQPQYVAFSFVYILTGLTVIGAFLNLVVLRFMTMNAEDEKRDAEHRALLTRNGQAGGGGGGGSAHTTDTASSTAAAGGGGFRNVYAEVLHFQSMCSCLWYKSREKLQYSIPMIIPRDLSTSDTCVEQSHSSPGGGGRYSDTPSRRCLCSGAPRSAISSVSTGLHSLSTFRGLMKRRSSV
KCNK9 block: blocks the human KCNK9 two-pore domain potassium channel | Q9NPC2 | HEK293 KCNK9, FluxOR thallium flux fluorescence; hits give low values | B-score at 10 µM | 310,000 compounds, 1.2% hits | AID 488922;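 active = ratio B-score over 3 SD below the library mean, with starting fluorescence within 5 SD of its mean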;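 also: negative B-score means less thallium flux so channel inhibition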
KCNQ1 pot: human KCNQ1 channel potentiation or activation | CHO-K1 KCNQ1, thallium flux FluxOR fluorescence; hits give high values | B-score at 10 µM | 310,000 compounds, 0.35% hits | AID 2648;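 active = fluorescence ratio B-score, a plate-corrected score, at least three library SD, with initial intensity B-score within 5 SD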
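Doses: Single concentration per compound, DMSO matched to controls | Test system: KCNQ1-transfected CHO-K1 cells | Timing: 90 min dye loading and 20 min compound exposure, both at room temperature | Measured by: Kinetic FluxOR thallium fluorescence, 10-s 1-Hz baseline, 110-s post-stimulus read | Medium: Assay buffer with matched DMSO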
Kir21 inh: Kir2.1 (mouse) channel inhibition. 310,000 compounds, 0.85% hits. B-score at 10 µM. HEK293-Kir2.1, FluxOR thallium flux fluorescence; hits give low values. P35561;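 active = fluorescence ratio B-score at or below minus 3 SD of library scores, with starting-brightness B-score within 2 SD, cut at about -4.2 in these data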;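 also: channel flux triggered by added potassium and thallium sulfate stimulus; B-score of peak minus minimum fluorescence over baseline after thallium stimulus; more negative B-score means stronger Kir2.1 block with less thallium influx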
KCNQ1 block: inhibitors of human KCNQ1 potassium channel | 310,000 compounds, 1.3% hits | AID 2642 | B-score at 10 µM | CHO-K1 KCNQ1, FluxOR thallium flux fluorescence; hits give high values;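 active = compounds whose thallium flux B-score, printed positive for inhibition, exceeds three library SD while starting fluorescence stays within three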;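 also: channel opened by potassium depolarization with thallium stimulus after 20 min compound exposure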
KCNK9 block conf: confirmation of human KCNK9 potassium channel inhibitors | inhibition, % at 10 µM | 4,900 compounds, 43% hits | shares compounds with KCNK9 block | HEK293 KCNK9 cells, FluxOR thallium flux fluorescence;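 active = thallium signal inhibited by more than 5 SD of the compound-free buffer control wells, on both duplicate plates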;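 also: 0% = assay buffer control wells without compound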
Kir21 sel: tests whether KCNK9 modulators also affect mouse Kir2.1 | shares compounds with KCNK9 block | AID 492993 | 4,900 compounds, 4% hits | Kir2.1 cells, FluxOR thallium flux fluorescence | inhibition, % at 10 µM;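 active = thallium signal drop more than 5 SD beyond the mean of the no-compound control wells, seen in both duplicate plates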;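 also: signal is fluorescence rise after thallium addition divided by baseline fluorescence; plate controls were assay buffer only for no effect and full block by chlorpromazine control for full effect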
KCNK9 uninduced: second counter-screen for KCNK9 modulators: effect in non-induced cells. shares compounds with KCNK9 block. non-induced KCNK9-HEK293, FluxOR thallium flux. inhibition, % at 10 µM. 4,900 compounds, 40% hits. AID 492997;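 active = thallium signal drop beyond 5 SD of the untreated control mean, on both duplicate plates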;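 also: plate controls were buffer only IC0 wells for no effect and SID17386958 at its maximal inhibitory level for full effect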
The depositor's hits bear a star; i = inactive; · = no result shown.

SMILES	hERG rescue	KCNK3 inh	KCNK9 block	KCNQ1 pot	Kir21 inh	KCNQ1 block	KCNK9 block conf	Kir21 sel	KCNK9 uninduced
O=C(NCCNc1ccc([N+](=O)[O-])cc1C(F)(F)F)c1cccc(F)c1	-4.7	i	i	i	-1.49	i	i	i	i
COc1ccc(-c2c(-c3cc(OC)cc(OC)c3)n(C)c3ccc(-c4ccc(N(C)C)nc4)cc23)cc1	·	i	·	·	·	·	·	·	·
CC1CN(C(=O)CSc2nc(N)cc(N)n2)CC(C)O1 (configuration not stated)	·	i	·	·	·	·	·	·	·
Cc1ccc2nc(-c3cccc(S(=O)(=O)N4CC(C)OC(C)C4)c3)cn2c1 (configuration not stated)	-10.2	i	i	i	0.92	i	·	·	·
O=C(c1ccccc1Cl)N1N=C(c2ccc(Br)cc2)CC1c1nc2ccccc2[nH]1 (configuration not stated)	-7.2	i	-8.94*	i	0.03	i	35.5%*	i	29.5%*
O=C(NCc1ccccc1)c1onc(CSc2ccc(Cl)cc2)c1C(=O)NCc1ccccc1	-1.1	i	i	i	-0.02	i	·	·	·
O=C1CCCN1CCCNc1ccc2nnc(CCC(=O)N3CCN(c4ccccc4)CC3)n2n1	-9.6	i	i	i	0.19	i	·	·	·
Cc1ccc(-c2nc(C(=O)NCC3CCCO3)cc3c2[nH]c2ccccc23)cc1 (configuration not stated)	-37.6	i	-16.7*	i	-1.24	12*	65.0%*	i	33.0%*
O=C(Nc1ccc(N2CCCC2)c(Cl)c1)c1ccc2c(c1)OCCO2	-6.2	i	i	i	1.26	i	·	·	·
CCCC(=NCCc1c(C)[nH]c2ccccc12)C1=C(O)CC(c2ccccc2)CC1=O (configuration not stated)	-7.8	i	i	i	-1.61	i	i	i	i
O=C(NCc1cccc2[nH]ccc12)C1CCC(=O)N(CCc2ccc(Cl)cc2)C1 (configuration not stated)	-11.6	i	i	i	-0.16	i	·	·	·
COc1cccc(/C=C/C(=O)OCC(=O)NC2CC2)c1OC	·	i	·	·	·	·	·	·	·
O=C1NC(=S)SC1=Cc1ccccc1Cl	·	i	·	·	·	·	·	·	·
O=C(O)CN1C(=O)Nc2ccc(Br)cc2C1c1ccccc1 (configuration not stated)	-7.1	i	i	i	-1.25	i	·	·	·
COc1ccc(NC2CCCN(C(=O)C3(C)CCCCC3)C2)cc1 (configuration not stated)	-4.8	i	i	i	-0.4	i	i	i	i
Nn1cnc2c(c1=O)C1(CCCCC1)Cc1ccccc1-2	-8.3	i	i	i	-0.06	i	·	·	·
CCCSc1nnc(NC(=O)c2sc3nc(-c4cccs4)ccc3c2N)s1	-22.0	i	i	i	-2.43	i	·	·	·
CCCCCC(=O)N1CCCC(c2nc(-c3ccc(OC)cc3)no2)C1 (configuration not stated)	-12.5	i	i	i	-1.14	i	i	i	i
Cc1nn(-c2cccc(Cl)c2)c(Cl)c1/C=N/NC(=O)c1cccs1	-5.6	i	-10.5*	i	-1.58	i	60.0%*	i	31.0%*
COc1cc(OC)cc(-c2c(-c3cccs3)c3cc(-c4cnc(OC)nc4)ccc3n2C)c1	·	i	·	·	·	·	·	·	·
CCOC(=O)[C@@H]1[C@H]2COc3ccc(Br)cc3[C@@H]2N2C(=O)N(c3cccc(F)c3)C(=O)[C@@]12C	-3.6	i	-10.3*	i	-0.16	i	63.5%*	i	26.0%*
Cc1cc(C(=O)COC(=O)c2ccc3c(c2)OCO3)c(C)n1Cc1cccs1	-5.1	i	i	i	0.91	i	i	i	i
Cc1ccc(/C=N/Nc2cc(C)nc(NCc3ccccc3)n2)cc1	-7.5	i	i	i	-0.3	i	·	·	·
O=C(CN1C(=O)S/C(=C\C=C\c2ccccc2)C1=O)Nc1ccccc1C(=O)O	-6.6	i	i	i	0.3	i	i	i	i
O=C(O)CN1C(=O)/C(=C\c2cccc(OCc3ccc(Cl)cc3)c2)SC1=S	-10.6	i	i	i	-1.1	i	i	i	i
SMILES	hERG rescue	KCNK3 inh	KCNK9 block	KCNQ1 pot	Kir21 inh	KCNQ1 block	KCNK9 block conf	Kir21 sel	KCNK9 uninduced
COc1ccc(C(=O)COC(=O)CCNS(=O)(=O)c2ccccc2)cc1Br	-7.5	i	i	i	1.41	i	·	·	·
CC(C)(C)c1ccc(C(=O)N2CCCC2c2cccs2)cc1 (configuration not stated)	-10.7	i	i	i	0.32	i	i	i	i
COc1cc(S(=O)(=O)n2c(C)nc3ccccc32)ccc1F	-3.5	i	i	i	0.73	i	·	·	·
Cc1ccc(NC(=O)C(C)OC(=O)c2ccc(Cl)nc2)cc1S(=O)(=O)N1CCOCC1 (configuration not stated)	-11.1	i	i	i	-3.71	i	·	·	·
COc1ccccc1CN1C[C@@H]2C[C@@H](c3ccccc3C)N3CCC[C@@]23C1=O	-7.5	i	i	i	0.73	i	i	i	i
CC1=CC2=NC(=O)/C(=C\c3cccn3CCOc3cc(C)ccc3C)C(=N)N2O1	-10.5	i	-8.8*	i	-1.3	i	66.5%*	i	29.0%*
CSc1ccc(Cl)c(C(=O)N(C)CC(=O)Nc2ccc(N3CCOCC3)cc2)c1	-8.9	i	i	i	-0.18	i	·	·	·
CCCN1CCc2c(sc(NC(=S)NC(=O)c3ccccc3)c2C#N)C1	-1.9	i	i	i	0.02	i	·	·	·
Cc1ccc(SCc2c(-c3ccccc3)nn(C)c2Cl)cc1	-4.6	i	-8.51*	i	-1.39	6*	42.5%*	33.5%*	47.0%*
C=C(C)COc1ccc(-c2ncnc(C(F)(F)F)c2-c2ccccc2)c(O)c1	-0.6	i	i	i	-0.51	i	·	·	·
O=S(=O)(c1cccc(F)c1)N1CCN(Cc2ccc3c(c2)OCO3)CC1	-10.4	i	i	i	1.67	i	i	i	i
CCc1ccccc1N(C1=NCCCS1)S(=O)(=O)c1ccc(C(C)(C)C)cc1	-7.8	i	i	i	1.9	i	·	·	·
CCCCCCCCCCCCCCCC[N+](C)(C)CCl	·	i	·	·	·	·	·	·	·

High-throughput results (PubChem)
